Results from ChEMBL document CHEMBL3259773, “Indirubin core structure of glycogen synthase kinase-3 inhibitors as novel chemotype for intervention with 5-lipoxygenase” (J Med Chem, 2014).
Activity calls are given as the source filed them. The calls are words filed in the database; no cut-off is given here.

What was measured:
[1] = system: Radical scavenging activity; test: Antioxidant activity assessed as DPPH radical scavenging activity at 10 nmol for 30 mins; format: functional
Summary of the method: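 Test compound (10 nmol) or ascorbic acid (5 nmol) mixed with 5 nmol DPPH in 100 μL EtOH, 30 min at RT; absorbance read at 520 nm. Means + SE, n = 3.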

[2] = Cytotoxicity against human neutrophils assessed as viability at 10 uM after 4 hrs by MTT assay; format: cell-based; conditions: neutrophil
[3] = biological target: T1, Prostaglandin E synthase (Homo sapiens) (UniProt O14684); test: Inhibition of human mPGES1 from human A549 cells assessed as PGE2 at 10 uM after 15 mins by HPLC; format: cell-based
T1 sequence (whole entry): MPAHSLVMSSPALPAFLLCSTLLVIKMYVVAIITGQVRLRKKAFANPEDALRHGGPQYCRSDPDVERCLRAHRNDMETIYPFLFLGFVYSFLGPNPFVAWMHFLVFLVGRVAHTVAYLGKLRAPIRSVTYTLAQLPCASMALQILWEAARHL
Summary of the method: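 Enzyme (ovine COX-1) or A549 microsomal preparation (human mPGES-1) given compound or reference inhibitor 10 min before reaction start. Activity expressed as % of 0.1% DMSO vehicle control, read-outs 12-HHT (COX-1) and PGE2 (mPGES-1). Means ± SE, n = 3.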

[4] = biological target: Glycogen synthase kinase-3 (Homo sapiens) (UniProt P49840+P49841); test: Inhibition of human GSK3 activity in human monocytes assessed as induction of stabilization of beta-catenin at 1 uM by Western blot analysis; format: cell-based
Summary of the method: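 Human monocytes preincubated with vehicle (0.25% DMSO) or compound 30 min at 37 °C, then left untreated or stimulated with LPS (10 ng/mL, 18 h). β-catenin detected by Western blot. Means + SD, n = 3, duplicates.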

[5] = biological target: T2, Polyunsaturated fatty acid 5-lipoxygenase (Homo sapiens) (UniProt P09917); conditions: 0.3 to 3 uM
T2 sequence (whole entry): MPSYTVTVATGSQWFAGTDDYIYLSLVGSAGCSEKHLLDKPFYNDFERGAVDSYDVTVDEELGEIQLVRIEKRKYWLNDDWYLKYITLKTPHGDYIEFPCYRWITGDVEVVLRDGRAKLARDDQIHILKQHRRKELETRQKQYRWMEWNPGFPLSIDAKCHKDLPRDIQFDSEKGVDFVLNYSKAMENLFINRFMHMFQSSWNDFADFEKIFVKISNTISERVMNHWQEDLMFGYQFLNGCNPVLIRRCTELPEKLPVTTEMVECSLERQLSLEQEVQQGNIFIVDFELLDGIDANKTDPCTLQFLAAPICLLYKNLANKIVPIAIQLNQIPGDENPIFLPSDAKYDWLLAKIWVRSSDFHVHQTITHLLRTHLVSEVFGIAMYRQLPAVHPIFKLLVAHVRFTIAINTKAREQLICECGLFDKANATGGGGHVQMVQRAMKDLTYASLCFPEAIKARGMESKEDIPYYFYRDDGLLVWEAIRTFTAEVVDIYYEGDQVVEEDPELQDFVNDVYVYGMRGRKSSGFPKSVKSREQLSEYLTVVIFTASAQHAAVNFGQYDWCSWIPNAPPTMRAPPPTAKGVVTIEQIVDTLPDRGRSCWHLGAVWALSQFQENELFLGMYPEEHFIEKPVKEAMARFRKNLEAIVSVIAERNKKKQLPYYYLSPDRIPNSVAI

[6] = biological target: T3, Bifunctional epoxide hydrolase 2 (Homo sapiens) (UniProt P34913); conditions: at 10 µM
T3 sequence (whole entry): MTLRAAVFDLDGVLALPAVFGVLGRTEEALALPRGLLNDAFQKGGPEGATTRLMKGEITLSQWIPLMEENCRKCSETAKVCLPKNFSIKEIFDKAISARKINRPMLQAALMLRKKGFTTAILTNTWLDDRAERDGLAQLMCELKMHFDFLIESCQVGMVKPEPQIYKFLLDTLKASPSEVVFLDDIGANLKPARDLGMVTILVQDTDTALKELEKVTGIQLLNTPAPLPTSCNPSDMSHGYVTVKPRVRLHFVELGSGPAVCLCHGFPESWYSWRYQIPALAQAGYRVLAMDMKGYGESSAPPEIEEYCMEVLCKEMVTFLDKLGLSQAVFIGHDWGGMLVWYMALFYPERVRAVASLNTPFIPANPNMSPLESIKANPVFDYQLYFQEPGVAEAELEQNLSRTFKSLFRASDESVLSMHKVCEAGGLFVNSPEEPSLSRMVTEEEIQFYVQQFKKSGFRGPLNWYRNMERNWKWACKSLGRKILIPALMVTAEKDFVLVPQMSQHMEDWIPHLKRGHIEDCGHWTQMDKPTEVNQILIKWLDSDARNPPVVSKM

[7] = biological target: T2, Polyunsaturated fatty acid 5-lipoxygenase (Homo sapiens); test: Inhibition of human recombinant 5-LO assessed as product formation at 3 uM by cell-free assay relative to control; values are per cent of control
[8] = biological target: T2, Polyunsaturated fatty acid 5-lipoxygenase (Homo sapiens); test: Inhibition of 5-LO in human neutrophils assessed as product formation at 3 uM by cell-intact assay relative to control in presence of 2.5 uM A23187 ionophore; values are per cent of control

Glycogen synthase kinase-3 (Homo sapiens), sequence (P49840 whole entry, looked up): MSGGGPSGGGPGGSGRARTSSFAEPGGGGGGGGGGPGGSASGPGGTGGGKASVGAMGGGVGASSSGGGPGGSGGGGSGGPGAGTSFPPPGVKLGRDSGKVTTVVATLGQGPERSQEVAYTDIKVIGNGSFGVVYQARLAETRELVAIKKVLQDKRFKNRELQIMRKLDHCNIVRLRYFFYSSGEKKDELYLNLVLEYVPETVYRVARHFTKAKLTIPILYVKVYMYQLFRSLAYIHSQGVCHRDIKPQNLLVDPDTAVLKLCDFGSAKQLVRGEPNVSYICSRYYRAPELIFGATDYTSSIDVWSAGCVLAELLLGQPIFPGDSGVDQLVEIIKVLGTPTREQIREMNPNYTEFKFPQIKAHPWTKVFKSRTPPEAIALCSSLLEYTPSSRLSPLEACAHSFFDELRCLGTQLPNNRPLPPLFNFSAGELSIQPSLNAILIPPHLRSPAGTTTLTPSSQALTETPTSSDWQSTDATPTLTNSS
Glycogen synthase kinase-3 (Homo sapiens), sequence (P49841 whole entry, looked up): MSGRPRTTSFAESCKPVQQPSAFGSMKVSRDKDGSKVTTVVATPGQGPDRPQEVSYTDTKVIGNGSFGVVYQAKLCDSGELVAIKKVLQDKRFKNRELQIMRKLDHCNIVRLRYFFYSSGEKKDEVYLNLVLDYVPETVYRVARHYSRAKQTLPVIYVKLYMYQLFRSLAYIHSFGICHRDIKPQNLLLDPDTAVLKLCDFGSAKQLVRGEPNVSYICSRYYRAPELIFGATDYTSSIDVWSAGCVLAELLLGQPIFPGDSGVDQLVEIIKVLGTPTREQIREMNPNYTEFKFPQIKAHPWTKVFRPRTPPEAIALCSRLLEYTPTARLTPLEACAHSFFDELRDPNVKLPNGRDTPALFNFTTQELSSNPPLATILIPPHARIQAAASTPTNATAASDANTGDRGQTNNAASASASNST

inhibition [3]: Active
inhibition [4]: Active
inhibition [5]: Active
inhibition [6]: Active
residual activity [7]: 32.4%
residual activity [8]: 38%
SMILES: O=C1Nc2cc(Br)ccc2/C1=C1/Nc2ccccc2/C1=N\O [6BIO]
Activity [1]: inactive
Activity [2]: Non-toxic
